Screens (PubChem)
The list is not random: actives were taken first. Their share in the collection is about 1.9%.
UCH37 inh – inhibitors of human deubiquitinating enzyme UCH37. AID 588478. inhibition, % (test concentration not listed). Q9Y5K5. purified proteasome/UCH37, Ub-AMC cleavage fluorescence. 0.33% of 330,000 active;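 active = mean inhibition over replicate wells above about 20%, limit read from the data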;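 note: 0% = compound-free wells with enzyme and 100% = wells lacking proteasome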
Target sequence (Q9Y5K5 whole entry, looked up): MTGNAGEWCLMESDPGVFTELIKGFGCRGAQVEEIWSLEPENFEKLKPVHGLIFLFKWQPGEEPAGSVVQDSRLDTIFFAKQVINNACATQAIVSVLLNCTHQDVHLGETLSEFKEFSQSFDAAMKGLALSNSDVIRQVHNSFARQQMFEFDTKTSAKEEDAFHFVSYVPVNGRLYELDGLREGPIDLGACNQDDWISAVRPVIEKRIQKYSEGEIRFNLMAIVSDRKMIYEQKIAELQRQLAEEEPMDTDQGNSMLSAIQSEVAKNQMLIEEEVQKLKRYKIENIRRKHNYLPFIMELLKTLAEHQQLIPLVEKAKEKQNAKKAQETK
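Signal – fluorescence, ex 355 nm, em 460 nm · System – Proteasome-bound UCH37 · Input – 0.15 nM proteasome as dispensed · Timing – 30 min preincubation with enzyme, 25 min cleavage at room temperature · Read-out basis – percent inhibition of cleavage signal versus uninhibited and no-proteasome wells · Medium – Tris-HCl pH 7.4 with ATP-MgCl2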
Yeast superoxide – caloric restriction mimetics inhibiting age-related superoxide in yeast. superoxide response (% of plate mean), % at 10 µM. S. cerevisiae aged cells, superoxide DHE fluorescence; stronger effect = lower value. AID 2690. 0.18% of 330,000 active;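 active = superoxide response under a set limit, about three screen SD below normal, cut at about 65% in these data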;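 note: yeast aged for seven days with compound at 30 °C before DHE staining; 100% = average MFI of all compound-treated wells on the plate with controls excluded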
beta cell repl – MIN6 beta-cell proliferation induction | MIN6 cells proliferation, ATPlite luminescence, 48 h; cells starved in 0.2% serum; 100% = growth in 10% serum | proliferation, % at 10 µM | 0.29% of 330,000 active;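 active = compounds whose signal lies at least 3.5 SD above the mean of all wells on their plate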;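 note: 0% = DMSO-treated cells in low-serum medium and 100% = 10% serum control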
NR1D1 modulator – modulates human Rev-erb alpha binding to DNA. P20393. Rev-erbα–FITC-DNA binding, fluorescence polarization, 90 min. activity, % at 10 µM. 0.79% of 370,000 active;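 active = activity above about 14%, limit read from the data; passing the limit was not always enough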;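 note: 0% = DMSO wells with 35 nM protein and 100% = DMSO wells with 750 nM protein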
PG9 binder – small molecules binding HIV-1 gp120 antibody PG9; TR-FRET gp120-PG9 antibody binding; inhibition, % at 6.7 µM; 0.43% of 360,000 active; in the data active = inhibition above about 8.5%
Rce1 inh – inhibitors of yeast Ras-converting enzyme. AID 2563. calls only. yeast membranes, quenched prenylated peptide cleavage fluorescence. 0.27% of 290,000 active. Q03530;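 active = fall in fluorescence gain of 50% or more versus controls, with final raw signal at or below 3038400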;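 note: plate controls were neutral control wells for no effect and wells lacking membranes for full effect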
Target sequence (Q03530 whole entry, looked up): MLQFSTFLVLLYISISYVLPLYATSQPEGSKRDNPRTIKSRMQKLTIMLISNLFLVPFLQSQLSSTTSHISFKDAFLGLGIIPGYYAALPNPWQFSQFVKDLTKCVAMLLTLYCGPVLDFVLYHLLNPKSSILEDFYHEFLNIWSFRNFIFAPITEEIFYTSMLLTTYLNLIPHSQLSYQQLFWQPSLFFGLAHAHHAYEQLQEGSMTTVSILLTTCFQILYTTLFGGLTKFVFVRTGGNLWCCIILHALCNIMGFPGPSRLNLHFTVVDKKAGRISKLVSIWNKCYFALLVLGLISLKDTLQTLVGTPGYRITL
An asterisk follows results filed as active.

How did CN(C)CCN(C(=O)c1ccc2ccccc2c1)c1nc2ccc(F)cc2s1 do in these assays?
UCH37 inh: -2; Yeast superoxide: 91; beta cell repl: 6; Rce1 inh: active

Results for O=C1C(Cc2c[nH]c3ccccc23)NC(=S)N1Cc1ccccc1 (centres undefined) ?
UCH37 inh: 2; Yeast superoxide: 89; beta cell repl: 1; NR1D1 modulator: 1; PG9 binder: -1; Rce1 inh: active

How did Cc1ccc(S(=O)(=O)N(Cc2cc3ccc(C)cc3[nH]c2=O)c2ccccc2)cc1 do in these assays?
UCH37 inh: 2; Yeast superoxide: 105; beta cell repl: -1; NR1D1 modulator: 9; PG9 binder: 1; Rce1 inh: inactive

What do the screens show for `COc1ccc(OC)c(CCNC(=O)c2ccc(CS(=O)(=O)c3ccc(Br)cc3)o2)c1`?
UCH37 inh: 1; Yeast superoxide: 97; beta cell repl: 2; NR1D1 modulator: -2; PG9 binder: 0; Rce1 inh: inactive

How did Nc1nnc(CC(=O)NN=Cc2ccc(-c3cccc(C(=O)O)c3)o2)s1 do in these assays?
UCH37 inh: 7

Results for c1ccc(-c2nnc3sc(-c4ccncc4)nn23)cc1 ?
UCH37 inh: 1; Yeast superoxide: 81; beta cell repl: 1; NR1D1 modulator: -3; PG9 binder: -1; Rce1 inh: inactive

How did c1ccc(-c2nnc(-c3ccncc3)nc2-c2ccccc2)cc1 do in these assays?
UCH37 inh: -1; Yeast superoxide: 112; beta cell repl: 5; NR1D1 modulator: -4; PG9 binder: -2; Rce1 inh: active

What do the screens show for `CCn1c(CNC(=O)c2ccco2)nnc1SCC(=O)c1ccc(F)cc1`?
UCH37 inh: 1; Yeast superoxide: 98; beta cell repl: -2; NR1D1 modulator: 3; PG9 binder: -2; Rce1 inh: inactive

How did C#CCOCCOCCOCCNc1nc(N2CCN(C(=O)[C@H](CCCN=C(N)N)n3cc(C(N)[C@@H](C)CC)nn3)CC2)nc(N2CCN(C(=O)[C@H](CCC(=O)O)n3cc([C@@H](N)CCCCN)nn3)CC2)n1 (some centres undefined) do in these assays?
UCH37 inh: 33*; Yeast superoxide: 81; beta cell repl: -2; NR1D1 modulator: -2; PG9 binder: 0

How did CCc1cc(Cn2nc(C(=O)O)cc2-c2ccccc2)on1 do in these assays?
UCH37 inh: 22*; Yeast superoxide: 101; beta cell repl: 2; NR1D1 modulator: -5; PG9 binder: 1; Rce1 inh: inactive

Results for CC(C)C[C@H](NC(=O)c1[nH]cnc1C(=O)Nc1ccccc1)C(=O)OC(C)(C)C ?
UCH37 inh: 28*; Yeast superoxide: 107; beta cell repl: -9; NR1D1 modulator: 4; PG9 binder: -1; Rce1 inh: inactive

Results for S=c1[nH]nc(-c2ccncc2)n1N=Cc1ccccc1Cl ?
UCH37 inh: 6

Results for Nc1nc(N2CCN(C(=O)c3ccco3)CC2)nc2ccc(Br)cc12 ?
UCH37 inh: -35; Yeast superoxide: 98; beta cell repl: -2; Rce1 inh: inactive

How did O=c1c2ccccc2nc2n1CCCCN2 do in these assays?
UCH37 inh: -124; Yeast superoxide: 96; beta cell repl: -1; NR1D1 modulator: -1; PG9 binder: 1; Rce1 inh: active

Results for C=CCN1C(=O)/C(=C/c2ccc(OC(C)=O)c(OCC)c2[N+](=O)[O-])SC1=S ?
UCH37 inh: 42*; NR1D1 modulator: 16; PG9 binder: 0; Rce1 inh: inactive

Results for O=C(/C=C/c1ccccc1)NNC1=NS(=O)(=O)c2ccccc21 ?
UCH37 inh: 23*; Yeast superoxide: 83; beta cell repl: -2; NR1D1 modulator: 4; PG9 binder: -1; Rce1 inh: inactive

What do the screens show for `O=C(NCCc1ccccc1)c1ccc2c(c1)S(=O)(=O)c1ccccc1C2=O`?
UCH37 inh: 0; Yeast superoxide: 91; beta cell repl: -1; NR1D1 modulator: 1; PG9 binder: -2; Rce1 inh: inactive

How did Cc1ccc(-n2c(SCC(=O)O)nc3sc4c(c3c2=O)CC(C)(C)SC4)cc1 do in these assays?
UCH37 inh: 5; NR1D1 modulator: -3; PG9 binder: 1

What do the screens show for `O=C(NN=C/C=C/c1ccco1)c1cnccn1`?
UCH37 inh: 25*

Results for CC(=NO)c1c(O)cc(-c2ccccc2)n(-c2ccccc2)c1=O ?
UCH37 inh: 1

Results for COC(=O)C/C=C/[C@@H](C)[C@@H](C=NOC[C@@H](C)[C@H](OCc1ccccc1)C(C)C)NS(=O)(=O)c1ccc(C)cc1 ?
UCH37 inh: 2

What do the screens show for `Cc1oc2c(CN3CCCC3)c(O)ccc2c(=O)c1-c1ccc(Br)cc1`?
UCH37 inh: -384; Yeast superoxide: 95; beta cell repl: -2; NR1D1 modulator: -6; PG9 binder: 0; Rce1 inh: active

How did O=C(CN1C(=O)S/C(=C\c2cccs2)C1=O)Nc1ccc(O)c(C(=O)O)c1 do in these assays?
UCH37 inh: 21*; Yeast superoxide: 82; NR1D1 modulator: 0; PG9 binder: -4; Rce1 inh: inactive

Results for CCOc1ccc2ccccc2c1C=NNC(=O)c1ccncc1 ?
UCH37 inh: 5

How did COC(=O)C(=NNc1ccccc1C)N1CCCc2ccccc21 do in these assays?
UCH37 inh: 1

Results for COC(=O)c1ccc(-c2ccc(CNCC(O)c3ccccc3)o2)cc1 (centres undefined) ?
UCH37 inh: -23; Yeast superoxide: 103; beta cell repl: -1; NR1D1 modulator: 0; PG9 binder: -1; Rce1 inh: active

Results for CC(C)Cn1c(N)c(C=NNC(=O)c2ccc(Cl)cc2)c(=O)n(C)c1=O ?
UCH37 inh: -293

What do the screens show for `CCn1cc(/C=C(\NC(=O)c2ccccc2OC)C(=O)N2CCOCC2)c2ccccc21`?
NR1D1 modulator: -1; PG9 binder: -2

What do the screens show for `CCCCn1c(-c2sccc2C)n[nH]c1=S`?
UCH37 inh: 4; Yeast superoxide: 99; beta cell repl: 3; NR1D1 modulator: -7; PG9 binder: 2; Rce1 inh: active

Results for CSc1nnc(-c2sc(-c3ccccc3)nc2C)n1C ?
UCH37 inh: -107; Yeast superoxide: 108; beta cell repl: 0; NR1D1 modulator: -1; PG9 binder: -2; Rce1 inh: active

How did CC[n+]1ccccc1/C=C/c1ccc(N(C)C)cc1 do in these assays?
UCH37 inh: 21*; NR1D1 modulator: 16; PG9 binder: -16; Rce1 inh: inactive

Results for C=CCn1c(SCC(=O)NCCO)nc2sc(C)c(C)c2c1=O ?
UCH37 inh: 3; Yeast superoxide: 98; beta cell repl: 13*; NR1D1 modulator: 2; PG9 binder: -1; Rce1 inh: inactive
